Measured values published in ChEMBL document CHEMBL4406804, “Discovery of a Potent Steroidal Glucocorticoid Receptor Antagonist with Enhanced Selectivity against the Progesterone and Androgen Receptors (OP-3633)” (J Med Chem, 2019).
In brackets after ≈: the same amount, converted by molar mass. Activity calls are given as the source filed them. No cut-off for these calls is given here.

Columns and labels:
[1] = Clearance in rat at 0.5 mg/kg, iv; assay type: ADME, organism-based; conditions: in vivo
Procedure, shortened: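 Rat PK study. The iv dose of 0.5 mg/kg was given in 10% DMSO, 70% PEG 400 and 20% water. The oral dose of 5 mg/kg was given in 5% DMSO / 95% of 0.2% Tween 80 in 0.25% CMC, adjusted to pH 4 for one compound. Read-outs were CL, Vss, iv t1/2, F, Cmax and AUC.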

[2] = target: T1, Progesterone receptor (Homo sapiens) (UniProt P06401); assay: Agonist activity at human progesterone receptor expressed in CHO-K1 cells harboring firefly luciferase gene after 20 hrs by One-Glo luciferase reporter gene assay; assay type: cell-based
T1 sequence (whole entry): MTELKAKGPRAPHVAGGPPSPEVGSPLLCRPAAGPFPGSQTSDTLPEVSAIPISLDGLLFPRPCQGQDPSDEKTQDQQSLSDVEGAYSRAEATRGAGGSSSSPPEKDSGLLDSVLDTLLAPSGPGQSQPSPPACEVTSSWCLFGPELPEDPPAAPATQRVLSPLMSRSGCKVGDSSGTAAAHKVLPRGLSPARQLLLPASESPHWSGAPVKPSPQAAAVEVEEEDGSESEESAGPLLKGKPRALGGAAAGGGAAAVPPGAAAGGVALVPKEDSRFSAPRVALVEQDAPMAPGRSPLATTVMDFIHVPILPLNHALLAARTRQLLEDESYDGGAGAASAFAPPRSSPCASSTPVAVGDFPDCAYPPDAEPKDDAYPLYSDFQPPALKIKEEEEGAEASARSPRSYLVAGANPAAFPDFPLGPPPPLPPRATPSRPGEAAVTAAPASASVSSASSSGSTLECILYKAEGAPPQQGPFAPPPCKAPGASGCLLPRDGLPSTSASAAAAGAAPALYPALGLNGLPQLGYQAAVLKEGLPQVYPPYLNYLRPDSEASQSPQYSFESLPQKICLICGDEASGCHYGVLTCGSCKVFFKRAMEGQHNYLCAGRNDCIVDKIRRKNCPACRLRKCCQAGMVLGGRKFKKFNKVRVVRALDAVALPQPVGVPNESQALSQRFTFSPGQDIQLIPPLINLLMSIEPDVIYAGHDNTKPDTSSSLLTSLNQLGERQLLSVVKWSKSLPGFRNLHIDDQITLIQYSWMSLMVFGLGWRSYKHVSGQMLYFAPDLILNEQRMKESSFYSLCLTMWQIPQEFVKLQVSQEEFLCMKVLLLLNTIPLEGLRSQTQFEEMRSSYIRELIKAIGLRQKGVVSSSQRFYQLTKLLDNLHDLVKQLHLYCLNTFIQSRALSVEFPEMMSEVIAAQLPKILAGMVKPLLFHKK
Procedure, shortened: (§1)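 Cell-based luciferase reporter assays for GR, AR and PR, run in agonist and antagonist modes. Potency and Emax are averages of at least two determinations, reported with SD.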

[3] = target: T2, Glucocorticoid receptor (Homo sapiens, UniProt P04150); assay: Antagonist activity at human glucocorticoid receptor expressed in CHO-K1 cells harboring firefly luciferase gene after 20 hrs by One-Glo luciferase reporter gene assay; assay type: cell-based
T2 sequence (P04150 whole entry): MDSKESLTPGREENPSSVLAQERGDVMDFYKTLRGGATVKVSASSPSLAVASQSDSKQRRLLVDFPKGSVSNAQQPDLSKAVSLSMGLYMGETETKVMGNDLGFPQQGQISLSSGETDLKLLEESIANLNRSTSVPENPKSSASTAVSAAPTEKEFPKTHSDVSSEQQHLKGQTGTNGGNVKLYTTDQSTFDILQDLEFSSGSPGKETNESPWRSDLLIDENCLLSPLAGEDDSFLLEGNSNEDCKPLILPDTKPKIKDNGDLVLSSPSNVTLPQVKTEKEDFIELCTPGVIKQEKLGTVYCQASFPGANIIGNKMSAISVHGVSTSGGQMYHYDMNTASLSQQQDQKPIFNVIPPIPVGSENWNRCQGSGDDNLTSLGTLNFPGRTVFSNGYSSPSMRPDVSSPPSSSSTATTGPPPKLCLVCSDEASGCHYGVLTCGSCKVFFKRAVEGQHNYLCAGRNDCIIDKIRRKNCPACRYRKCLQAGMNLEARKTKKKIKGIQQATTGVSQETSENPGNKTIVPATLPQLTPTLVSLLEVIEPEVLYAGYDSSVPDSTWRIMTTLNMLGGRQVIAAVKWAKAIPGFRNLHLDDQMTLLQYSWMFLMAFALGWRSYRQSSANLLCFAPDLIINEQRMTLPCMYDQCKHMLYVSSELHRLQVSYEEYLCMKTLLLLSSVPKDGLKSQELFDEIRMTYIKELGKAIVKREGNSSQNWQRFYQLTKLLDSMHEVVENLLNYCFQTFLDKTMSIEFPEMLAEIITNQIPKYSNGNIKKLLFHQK

[4] = Toxicity in female rat assessed as effect on ovarian weight at 250 mg/kg/day, po administered once daily via gavage for 14 days; assay type: organism-based; conditions: in vivo, 336 h
[5] = target: T3, Androgen receptor (Homo sapiens, UniProt P10275); assay: Agonist activity at human androgen receptor in human LNCAP cells harboring firefly luciferase gene after 20 hrs by One-Glo luciferase reporter gene assay relative to mifepristone; assay type: cell-based; procedure, shortened: as §1
T3 sequence (P10275 whole entry): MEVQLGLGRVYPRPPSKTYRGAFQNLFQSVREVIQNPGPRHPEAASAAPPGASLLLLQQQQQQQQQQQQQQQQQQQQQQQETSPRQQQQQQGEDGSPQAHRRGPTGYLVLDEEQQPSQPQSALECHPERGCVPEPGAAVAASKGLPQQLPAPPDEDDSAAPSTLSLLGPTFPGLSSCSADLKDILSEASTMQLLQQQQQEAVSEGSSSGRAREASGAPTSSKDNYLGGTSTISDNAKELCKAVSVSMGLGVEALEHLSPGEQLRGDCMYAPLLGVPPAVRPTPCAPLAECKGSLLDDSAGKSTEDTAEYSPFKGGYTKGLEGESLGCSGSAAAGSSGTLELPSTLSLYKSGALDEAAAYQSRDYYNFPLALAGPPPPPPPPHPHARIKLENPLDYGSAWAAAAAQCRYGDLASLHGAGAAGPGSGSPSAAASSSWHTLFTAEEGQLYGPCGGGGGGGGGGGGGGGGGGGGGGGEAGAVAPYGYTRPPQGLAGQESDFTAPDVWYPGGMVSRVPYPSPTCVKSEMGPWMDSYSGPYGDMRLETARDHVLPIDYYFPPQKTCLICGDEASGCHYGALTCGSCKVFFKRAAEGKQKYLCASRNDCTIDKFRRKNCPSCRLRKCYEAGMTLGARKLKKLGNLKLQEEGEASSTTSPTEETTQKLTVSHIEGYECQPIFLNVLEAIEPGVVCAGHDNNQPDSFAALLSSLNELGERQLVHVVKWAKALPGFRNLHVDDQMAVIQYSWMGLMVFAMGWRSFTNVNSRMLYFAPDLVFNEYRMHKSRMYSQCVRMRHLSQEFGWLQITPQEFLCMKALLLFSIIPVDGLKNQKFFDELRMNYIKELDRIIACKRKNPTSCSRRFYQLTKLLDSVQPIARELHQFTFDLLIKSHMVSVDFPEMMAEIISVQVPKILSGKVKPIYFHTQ

[6] = Solubility of compound in PBS at pH 7.4; assay type: physicochemical

For CC#C[C@]1(O)CC[C@H]2[C@@H]3CCC4=CC(=O)CC[C@]4(C)[C@H]3[C@@H](c3ccc(N(C)C)cc3)C[C@@]21C, the clearance [1] was 51.7 mL/min/kg, the agonist activity [2] was “inactive” and the IC50 [3] was 29 nM. For the same compound, the Activity [4] was “Non-Toxic”, the Emax at 20 h [5] was 13.3% and the solubility [6] was 20.6 µM (≈ 9.18 µg/mL).
